Experimental data from the RNAGym collection of RNA variant scans (doi:10.1126/science.aae0568).
This sample holds only a part of the variants without activity.

B1: tRNA (parent)
chain: GUUCCGUUGGCGUAAUGGUAACGCGUCUCCCUCCUAAGGAGAAGACUGCGGGUUCGAGUCCCGUACGGAACG

Variants of: B1
Test: yeast fitness relative to wild type (ratio to wild type); higher = fitter; tRNA-Arg(CCU), competitive growth, 37 C, YPD
In short: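 Changes in genotype frequencies gave Darwinian fitness relative to wild type. Frequencies were read by 100-nucleotide paired-end sequencing of gene amplicons before and after pooled Saccharomyces cerevisiae strains, carrying tRNA-Arg(CCU) gene variants at the native locus, were competed in YPD at 37°C for 24 hours in six replicates. A genotype was kept only with ≥ 100 starting reads, and estimates < 0.5 were set to 0.5.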

| Variant | yeast fitness |
| --- | --- |
| A20C U26G A43U | ≤ 0.5 |
| A20C C29U A37G A69U | 0.526 |
| A20C G56A A70U | 0.91 |
| A20C G56A A70G | 0.611 |
| A20G A40G C49U G58A | ≤ 0.5 |
| A20C G56A C61U | 0.571 |
| A20C G48C G67A | 0.638 |
| A20C C24G C29G A65G | ≤ 0.5 |
| A20C C30U C31U A45C A57U C66G | ≤ 0.5 |
| A20C G67A | 0.873 |
| A20C G67C | 0.654 |
| A20G A45U G48A C55A | ≤ 0.5 |
| A20C U28C | 0.929 |
| A20G A42C C61U | 0.573 |
| A20G A70G | 1.02 |
| A20G A70U | 1.06 |
| A20G A70C | 0.994 |
| A20C C30A A37G U59A | ≤ 0.5 |
| A20C C22U C33U | 0.542 |
| A20C A45U A65G | 0.58 |
| A20C G23C C34A G67A | ≤ 0.5 |
| A20C G23A A70U | 0.551 |
| A20C C22U U26C C46G C49U A69C | ≤ 0.5 |
| A20C C66G | 0.766 |

| Variant | yeast fitness |
| --- | --- |
| A20C C66A | 0.697 |
| A20C C66U | 0.931 |
| A20G A42U | 0.982 |
| A20C C33U A43C G48C | 0.525 |
| A20C C24U A40G A42U G50A G51C A70C | ≤ 0.5 |
| A20C C30A | 0.746 |
| A20C C22U A43U A69C | ≤ 0.5 |
| A20C C46U | 1.13 |
| A20C G25C C29U | ≤ 0.5 |
| A20C C27A G52C | 0.595 |
| A20C C22U C29G G41C C49G U53A C66U | ≤ 0.5 |
| A20C C31G C61G A65G | ≤ 0.5 |
| A20C C33U | 0.816 |
| A20G C22G U47C | 0.647 |
| A20C G23A C55G | 0.593 |
| A20C G23A | 0.788 |
| A20C C30A A57U | ≤ 0.5 |
| A20C C62A | 0.831 |
| A20C C62U | 0.923 |
| A20C C62G | 0.618 |
| A20C C22U A40U | ≤ 0.5 |
| A20C C30G C60A | ≤ 0.5 |
| A20C C31A C60U | ≤ 0.5 |
| A20C C46A G68A | 0.875 |

| Variant | yeast fitness |
| --- | --- |
| A20C C24U A42U U59C A69U | 0.535 |
| A20C A43U G56A | 0.656 |
| A20G A21C C49U | 0.548 |
| A20G A43G U47G U64G | ≤ 0.5 |
| A20G C22U C49U | 0.682 |
| A20G A40C A42U A43C G48A C61A A69U | ≤ 0.5 |
| A20C A42U A45G | 0.77 |
| A20C C27U A36G A65G G67A | 0.542 |
| A20C G23A A43G C55G C60A | ≤ 0.5 |
| A20C A57U | 0.81 |
| A20C A57C | 0.601 |
| A20C A57G | 0.757 |
| A20G A21C C30A G41C | 0.581 |
| A20C A45U A69U | 0.773 |
| A20C C24A C29G C34G G56A A65G A69C | 0.856 |
| A20C C30G C55A G67A | ≤ 0.5 |
| A20G A40G A42G C55U | ≤ 0.5 |
| A20C C62U A65G | 0.593 |
| A20C C31G U47C G58C | ≤ 0.5 |
| A20C C24U C34G | 0.506 |
| A20C A70C | 0.862 |
| A20C G44C | 0.688 |
| A20C C34A A37G C46A G63C A69C | ≤ 0.5 |
| A20C C30A C33U C34G G38C C62A | ≤ 0.5 |

| Variant | yeast fitness |
| --- | --- |
| A20G A21C G39C G48C C62G | ≤ 0.5 |
| A20C U64C | 0.984 |
| A20C U64A | 0.7 |
| A20G A69U | 1.07 |
| A20G A69G | 1.04 |
| A20G A69C | 0.916 |
| A20C C29G | 0.609 |
| A20C G48C A57G | 0.545 |
| A20G A43U A45C G67C | ≤ 0.5 |
| A20G A45C | 0.866 |
| A20G A45G | 0.992 |
| A20G A45U | 1.04 |
| A20C G39C A70U | 0.521 |
| A20G A65U A69C | ≤ 0.5 |
| A20G A65U A69U | 0.857 |
| A20C C27U A45U | 0.636 |
| A20G C24U C33U | ≤ 0.5 |
| A20C G41C A42C G56A U64C A70U | ≤ 0.5 |
| A20C G50A G68A | ≤ 0.5 |
| A20C C30G U35C C60A | ≤ 0.5 |
| A20C C60G | 0.591 |
| A20C C60U | 0.742 |
| A20C C31A A70U | ≤ 0.5 |
| A20C G39A U54A | 0.599 |

| Variant | yeast fitness |
| --- | --- |
| A20C U28C G41A | 0.592 |
| A20C U28G U47C C66U | ≤ 0.5 |
| A20C G23A G50A C55G C60A | ≤ 0.5 |
| A20C C29U U54C | ≤ 0.5 |
| A20C U47G A69U | 0.559 |
| A20G A37U C46A | ≤ 0.5 |
| A20G C24A C27A | 0.52 |
| A20C C30U C33G A40G | 0.537 |
| A20C G39C C61U | ≤ 0.5 |
| A20C C31U A42U | 0.643 |
| A20C A42C C60A | ≤ 0.5 |
| A20G A21U | 0.782 |
| A20C C49A | 0.575 |
| A20C A69C | 1.13 |
| A20C A69G | 1.01 |
| A20C C33A A65U | ≤ 0.5 |
| A20C C30G C62U | 0.554 |
| A20G A42C U64G | ≤ 0.5 |
| A20C U28A C31G C55A G68C | ≤ 0.5 |
| A20G C24G C60A | ≤ 0.5 |
| A20G A36U C61U | 0.571 |
| A20C C61A | 0.779 |
| A20C C61G | 0.747 |
| A20G A57U | 0.649 |

| Variant | yeast fitness |
| --- | --- |
| A20G A57G | 1 |
| A20C C22U C34U U35G U47C A65C | ≤ 0.5 |
| A20C C24U A42U U59C C62U | ≤ 0.5 |
| A20G A40U G51C | ≤ 0.5 |
| A20C A42C G58C | 0.52 |
| A20C U54A | 0.698 |
| A20G C22U C31G C66U | ≤ 0.5 |
| A20C G23A C30A A40U | ≤ 0.5 |
| A20C G38A C49A G58C A65G G68A A69C | 0.589 |
| A20C C34G A43C G56A C61U | 0.705 |
| A20G A57U A65U G68C | ≤ 0.5 |
| A20C U28C C30A G44C A45G C55A | ≤ 0.5 |
| A20G C22A C34G C46U G63A | ≤ 0.5 |
| A20G C24A C27A A42G A69C | 0.56 |
| A20C C27U C62U | 0.731 |
| A20C C24G G56A C62A | ≤ 0.5 |
| A20C U32A U64A A65U | 0.558 |
| A20G A40C C60G | ≤ 0.5 |
| A20C C22U C34U U35G | ≤ 0.5 |
| A20G A45U G67C | 0.613 |
| A20C C29U U32A A70U | ≤ 0.5 |
| A20C C33U G41A | ≤ 0.5 |
| A20C C34U A40G A57C G67C | ≤ 0.5 |
| A20C C29A G51C | ≤ 0.5 |

| Variant | yeast fitness |
| --- | --- |
| A20G A36C A45C G52A G67U | ≤ 0.5 |
| A20C A43U G48C | 0.615 |
| A20C G52C C61G | ≤ 0.5 |
| A20G A43U C62U | 0.86 |
| A20C U26A C34G A36G C46G | ≤ 0.5 |
| A20C U26C C27U G67A | ≤ 0.5 |
| A20C C30A C33U C34U C49A | 0.733 |
| A20G A40C A42U A43C G48A C55G | ≤ 0.5 |
| A20G A36U A57C | ≤ 0.5 |
| A20G C22G G56A G67A | ≤ 0.5 |
| A20G A21U A36G A40C C55U | ≤ 0.5 |
| A20G A37U C60A | 0.626 |
| A20C G50A | 0.861 |
| A20C G23C C27A | 0.574 |
| A20C G25A A57G | 0.694 |
| A20C C29U C31G U32A C33A U53C | ≤ 0.5 |
| A20C C34U U47G C60U C62G | ≤ 0.5 |
| A20C C29U G50C | ≤ 0.5 |
| A20C C29G A69C | 0.539 |
| A20C C49U A70G | 0.748 |
| A20C C46U G50A G67C A70U | ≤ 0.5 |
| A20G C24G C60G C62U | 0.562 |
| A20G A57G C61U C62U A69G | ≤ 0.5 |
